Measurements as given in ChEMBL document CHEMBL2062476, “One pot efficient diversity oriented synthesis of polyfunctional styryl thiazolopyrimidines and their bio-evaluation as antimalarial and anti-HIV agents” (Eur J Med Chem, 2012).
Converted amounts (≈) assume the structure as drawn.

How the values were obtained:
Plasmodium falciparum [1] = assay: Antimalarial activity against chloroquine sensitive Plasmodium falciparum 3D7 infected in RBCs incubated for 72 hrs by SYBRgreen dye based fluorometric assay; assay type: functional, organism-based; conditions: 3D7, 72 h
Summary of the method: (§1)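 Parasites kept in RPMI-1640 (HEPES) with 0.5% AlbuMaxII, 0.2% glucose, 0.2% NaHCO3, 15 µM hypoxanthine, 37 °C, 5% CO2. Compounds in DMSO (10mg/mL stock), two-fold serial dilutions. Infected erythrocytes added at 4% haematocrit, 1% parasitaemia, incubated 72 h. Lysis buffer with SYBR green added for 4 h in the dark at room temp. Fluorescence read at ex 485/em 535 nm. IC50 taken from parasite DNA content relative to controls.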

Plasmodium falciparum [2] = assay: Antimalarial activity against chloroquine resistant Plasmodium falciparum K1 infected in RBCs incubated for 72 hrs by SYBRgreen dye based fluorometric assay; assay type: functional, organism-based; conditions: K1, 72 h; summary of the method: as §1
[3] = Cytotoxicity against african green monkey Vero C1008 cells incubated for 72 hrs by resazurin dye based fluorometric assay; assay type: cell-based; conditions: chlorocebus sabaeus
Summary of the method: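 Vero (C1008) cells grown in MEM with 15% FBS, 37 °C, 5% CO2; trypsinized, seeded at 1 × 10^5 cells/mL and left to adhere overnight. Serial compound dilutions added for 72 h. Resazurin added, fluorescence read after 4 h; CC50 derived from viability.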

[4] = Selectivity index, ratio of CC50 for african green monkey Vero C1008 cells to IC50 for chloroquine sensitive Plasmodium falciparum 3D7; assay type: functional
Summary of the method: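 SI = CC50 in Vero cells (resazurin, 72 h) divided by IC50 against P. falciparum 3D7. The IC50 came from a SYBR green assay: cultures in RPMI-1640 with 0.5% AlbuMaxII and 15 µM hypoxanthine, 4% haematocrit, 1% parasitaemia, two-fold dilutions, 72 h at 37 °C. Lysis with SYBR green for 4 h, read at ex 485/em 535 nm.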

[5] = Selectivity index, ratio of CC50 for african green monkey Vero C1008 cells to IC50 for chloroquine resistant Plasmodium falciparum K1; assay type: functional
Summary of the method: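 Vero C1008 cells grown in MEM with 15% FBS. Seeded at 1 × 10^5 cells/mL, left to adhere overnight, then exposed to serial compound dilutions for 72 h. Viability read by resazurin fluorescence after 4 h and CC50 derived. SI = CC50 / IC50 against K1, with IC50 from the 72 h SYBR green parasite assay.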

[6] = system: Human immunodeficiency virus; assay: Inhibition of HIV reverse transcriptase activity at 10 ug/ml incubated at 37 degC for 1 hr by ELISA RT assay
Summary of the method: (§2)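 Colorimetric ELISA kit: template/primer with dNTPs (digoxigenin- and biotin-labelled dUTP) plus HIV-1 RT in lysis buffer, 60 µl total, 37 °C for 1 h; no-RT lysis buffer as negative control. Product captured on streptavidin plate 1 h at 37 °C, anti-DIG-POD (200 mU/mL) 1 h, ABTS substrate; OD 405 nm (reference 490 nm).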

[7] = system: Human immunodeficiency virus; assay: Inhibition of HIV reverse transcriptase activity at 100 ug/ml incubated at 37 degC for 1 hr by ELISA RT assay; summary of the method: as §2

SMILES | IC50 (Plasmodium falciparum [1]) [µg/mL] | IC50 (Plasmodium falciparum [2]) [µg/mL] | CC50 at 72 h [3] [µg/mL] | Ratio CC50/IC50 [4] | Ratio CC50/IC50 [5] | inhibition [6] [%] | inhibition [7] [%]
COc1ccc(/C=C/C(=O)C2=C(/C=C/c3ccc(OC)cc3)N=C3SC=C(C)N3C2c2ccccc2)cc1 (stereo not given) | 2.19 (≈ 4.21 µM) | < 0.76 | 358 (≈ 688 µM) | 163.56 | >471.31 | 40.6 | 32.7
CC1=CSC2=NC(/C=C/c3ccc(OCc4ccccc4)cc3)=C(C(=O)/C=C/c3ccc(OCc4ccccc4)cc3)C(c3ccc(Cl)cc3)N12 (stereo not given) | 6.97 (≈ 9.85 µM) | 19.6 (≈ 27.6 µM) | > 500 | >71.74 | >25.56 | 17.6 | 18.6
COc1ccc(C2C(C(=O)/C=C/c3ccccc3)=C(/C=C/c3ccccc3)N=C3SC=C(C)N32)cc1 (stereo not given) | 2.11 (≈ 4.3 µM) | 0.85 (≈ 1.73 µM) | 211 (≈ 430 µM) | 99.95 | 248.11 | 39.4 | 48.6
CC1=CSC2=NC(/C=C/c3ccc4c(c3)OCO4)=C(C(=O)/C=C/c3ccc4c(c3)OCO4)C(c3ccccc3)N12 (stereo not given) | 5.07 (≈ 9.24 µM) | 1.09 (≈ 1.99 µM) | 497 (≈ 905 µM) | 97.97 | 455.71 | – | –
COc1ccc(C2C(C(=O)/C=C/c3ccc(F)cc3)=C(/C=C/c3ccc(F)cc3)N=C3SC=C(C)N32)cc1 (stereo not given) | 5.15 (≈ 9.78 µM) | 1.09 (≈ 2.07 µM) | 261 (≈ 495 µM) | 50.65 | 239.29 | 9.22 | 41.4
CC1=CSC2=NC(/C=C/c3ccc(Cl)cc3)=C(C(=O)/C=C/c3ccc(Cl)cc3)C(c3ccc(Cl)cc3)N12 (stereo not given) | 0.85 (≈ 1.51 µM) | 0.6 (≈ 1.06 µM) | 309 (≈ 548 µM) | 363.57 | 515.05 | 10.6 | 11.4
COc1cc(/C=C\C2=C(C(=O)/C=C/c3cc(OC)c(OC)c(OC)c3)C(c3cc(OC)c(OC)c(OC)c3)N3C(C)=CSC3=N2)cc(OC)c1OC (stereo not given) | 6.82 (≈ 9.33 µM) | < 0.76 | 167 (≈ 228 µM) | 24.44 | >219.3 | 48.4 | 55.9
COc1ccc(/C=C/C(=O)C2=C(/C=C/c3ccc(OC)cc3)N=C3SC=C(C)N3C2c2cc(OC)c(OC)c(OC)c2)cc1 (stereo not given) | 1.57 (≈ 2.57 µM) | 0.71 (≈ 1.16 µM) | 348 (≈ 570 µM) | 221.57 | 489.94 | 30.1 | 51.3
CC1=CSC2=NC(/C=C/c3cccc(Cl)c3)=C(C(=O)/C=C/c3cccc(Cl)c3)C(c3ccccc3)N12 (stereo not given) | 0.79 (≈ 1.49 µM) | 1.2 (≈ 2.27 µM) | 286 (≈ 540 µM) | 361.96 | 238.29 | 15.4 | 54.5
Cc1ccnc2c1NC(=O)c1cccnc1N2C1CC1 | – | – | – | – | – | 97.9 | –
CC1=CSC2=NC(/C=C/c3ccc(Br)cc3)=C(C(=O)/C=C/c3ccc(Br)cc3)C(c3ccc(Cl)cc3)N12 (stereo not given) | 1.27 (≈ 1.95 µM) | 1.22 (≈ 1.87 µM) | 420 (≈ 643 µM) | 330.51 | 344.06 | 17.8 | 26.5
COc1ccc(C2C(C(=O)/C=C/c3ccc4c(c3)OCO4)=C(/C=C/c3ccc4c(c3)OCO4)N=C3SC=C(C)N32)cc1 (stereo not given) | 3.94 (≈ 6.81 µM) | 1.14 (≈ 1.97 µM) | 418 (≈ 722 µM) | 106 | – | 58.8 | 70.8
